One may read the IC50 as the point on the concentration scale where inhibition reaches its midpoint. Broadly, the inhibition is the percentage by which the read-out fell short of the control.

Activity calls are given as the source filed them. The rule behind the calls is not given here.

Series [1] has as its target Tyrosine-protein kinase JAK1 (Homo sapiens, UniProt P23458). Nature of the series: Inhibition of GST tagged human recombinant JAK1 catalytic domain expressed in baculovirus using peptide substrate preincubated for 60 mins followed by substrate addition and measured after 60 mins by microfluidic assay.
Series [2] addresses Mitogen-activated protein kinase kinase kinase kinase 4 (Homo sapiens) (UniProt O95819). Nature of the series: Inhibition of MAP4K4 (unknown origin) at 1 uM relative to control.
Series [3] concerns the target Tyrosine-protein kinase JAK2 (Homo sapiens, UniProt O60674). Nature of the series: Inhibition of GST tagged human recombinant JAK2 catalytic domain expressed in baculovirus using peptide substrate preincubated for 60 mins followed by substrate addition and measured after 60 mins by microfluidic assay. The essentials:
(§1)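 Caliper microfluidic assay of peptide-substrate phosphorylation by the relevant JAK enzyme, run at 1 mM ATP; IC50 values are geometric means of at least three determinations.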

Series [4] in a line: Drug metabolism in human liver microsomes assessed as UGT-mediated compound glucuronidation per mg protein in presence of microsomal activator Brij58 and cofactor UDPGA. The series is classed as ADME. The essentials: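 Human liver microsomes supplemented with the activator Brij58 and cofactor UDPGA, NADPH omitted, to measure phase II glucuronidation turnover.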
Series [5] addresses Non-receptor tyrosine-protein kinase TYK2 (Homo sapiens, UniProt P29597). Nature of the series: Inhibition of Tyk2 (unknown origin) using peptide substrate preincubated for 60 mins followed by substrate addition and measured after 60 mins by microfluidic assay. The essentials:
as §1

Series [6] concerns the target T1, Tyrosine-protein kinase JAK3 (Homo sapiens) (UniProt P52333).
T1 sequence (whole entry): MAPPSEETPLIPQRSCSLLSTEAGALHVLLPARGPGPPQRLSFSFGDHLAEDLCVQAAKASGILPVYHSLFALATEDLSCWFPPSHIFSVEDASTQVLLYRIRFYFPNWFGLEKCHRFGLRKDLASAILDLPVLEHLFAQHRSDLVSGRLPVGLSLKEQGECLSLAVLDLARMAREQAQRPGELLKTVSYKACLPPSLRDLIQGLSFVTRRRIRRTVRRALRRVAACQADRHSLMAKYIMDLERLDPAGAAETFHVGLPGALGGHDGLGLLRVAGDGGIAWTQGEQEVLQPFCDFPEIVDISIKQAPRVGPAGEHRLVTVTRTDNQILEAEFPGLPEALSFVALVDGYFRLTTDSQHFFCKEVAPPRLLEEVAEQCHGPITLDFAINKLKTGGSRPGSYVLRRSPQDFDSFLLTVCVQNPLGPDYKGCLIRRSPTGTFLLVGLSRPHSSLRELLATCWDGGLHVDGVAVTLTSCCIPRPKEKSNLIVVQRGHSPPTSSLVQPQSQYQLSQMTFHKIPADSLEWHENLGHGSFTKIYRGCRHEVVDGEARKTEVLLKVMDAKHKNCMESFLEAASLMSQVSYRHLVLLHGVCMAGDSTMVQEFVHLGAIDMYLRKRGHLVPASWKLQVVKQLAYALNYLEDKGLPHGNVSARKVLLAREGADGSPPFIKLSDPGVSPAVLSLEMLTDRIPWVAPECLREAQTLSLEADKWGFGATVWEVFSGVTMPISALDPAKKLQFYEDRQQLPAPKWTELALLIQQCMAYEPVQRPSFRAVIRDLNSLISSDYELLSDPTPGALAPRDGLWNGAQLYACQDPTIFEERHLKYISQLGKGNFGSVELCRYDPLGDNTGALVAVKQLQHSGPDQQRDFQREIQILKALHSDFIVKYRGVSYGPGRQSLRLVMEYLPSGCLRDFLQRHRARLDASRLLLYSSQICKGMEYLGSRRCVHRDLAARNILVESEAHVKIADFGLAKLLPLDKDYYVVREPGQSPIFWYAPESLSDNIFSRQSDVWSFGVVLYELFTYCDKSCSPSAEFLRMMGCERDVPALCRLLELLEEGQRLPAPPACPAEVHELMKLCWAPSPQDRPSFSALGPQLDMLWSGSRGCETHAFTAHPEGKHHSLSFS
The experiment in a line: Inhibition of GST tagged human recombinant JAK3 catalytic domain expressed in baculovirus assessed as time taken for inhibition to reverse by 50% by dilution recovery based microfluidic mobility shift assay. An outline of the steps:
(§2)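 JAK3 inhibition kinetics measured by continuous dilution-recovery in a microfluidic mobility shift format; offset rate (min−1) converted to a recovery T1/2.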

The target of series [7] is T2, Tyrosine-protein kinase JAK3 (Homo sapiens, UniProt P52333).
T2 sequence (P52333 whole entry): T1 sequence (whole entry)
The experiment in a line: Inhibition of GST tagged human recombinant JAK3 catalytic domain expressed in baculovirus using peptide substrate preincubated for 60 mins followed by substrate addition and measured after 60 mins by microfluidic assay. The essentials: as §1

The target in series [8] is T3, Janus Kinase (JAK) (Homo sapiens, UniProt P52333+P23458+O60674+P29597).
T3 sequence (O60674 whole entry, looked up, one chain of several, the tested form may be a part): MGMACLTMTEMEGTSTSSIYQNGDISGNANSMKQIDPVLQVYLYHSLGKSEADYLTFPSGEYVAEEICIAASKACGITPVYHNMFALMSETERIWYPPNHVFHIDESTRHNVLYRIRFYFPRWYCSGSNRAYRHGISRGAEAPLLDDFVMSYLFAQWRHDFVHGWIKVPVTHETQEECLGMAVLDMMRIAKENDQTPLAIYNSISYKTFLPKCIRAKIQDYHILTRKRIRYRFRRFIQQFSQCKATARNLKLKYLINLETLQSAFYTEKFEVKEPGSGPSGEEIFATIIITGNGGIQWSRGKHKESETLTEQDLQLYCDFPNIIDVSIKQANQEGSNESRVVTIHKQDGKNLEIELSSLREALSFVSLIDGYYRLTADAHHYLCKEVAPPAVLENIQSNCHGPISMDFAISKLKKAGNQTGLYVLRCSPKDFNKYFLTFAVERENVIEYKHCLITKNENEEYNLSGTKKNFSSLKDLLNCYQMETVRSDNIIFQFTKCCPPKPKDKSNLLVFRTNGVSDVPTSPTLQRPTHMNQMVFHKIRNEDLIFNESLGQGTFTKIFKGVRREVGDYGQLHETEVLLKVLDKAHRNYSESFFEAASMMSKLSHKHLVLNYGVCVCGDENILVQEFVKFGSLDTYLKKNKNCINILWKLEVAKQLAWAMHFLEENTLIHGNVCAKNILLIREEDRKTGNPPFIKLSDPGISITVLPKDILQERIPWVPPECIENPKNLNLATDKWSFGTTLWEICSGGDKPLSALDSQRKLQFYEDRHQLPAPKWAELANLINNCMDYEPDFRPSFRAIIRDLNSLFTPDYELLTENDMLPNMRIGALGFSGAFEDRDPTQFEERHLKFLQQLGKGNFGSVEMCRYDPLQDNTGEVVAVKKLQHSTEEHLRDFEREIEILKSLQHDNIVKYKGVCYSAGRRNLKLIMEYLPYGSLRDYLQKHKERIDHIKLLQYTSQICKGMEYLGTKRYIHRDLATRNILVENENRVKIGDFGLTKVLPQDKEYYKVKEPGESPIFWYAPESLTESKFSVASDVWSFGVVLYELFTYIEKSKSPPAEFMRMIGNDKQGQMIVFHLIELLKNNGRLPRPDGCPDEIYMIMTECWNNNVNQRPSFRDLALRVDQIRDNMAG
T3 sequence (P23458 whole entry, looked up, one chain of several, the tested form may be a part): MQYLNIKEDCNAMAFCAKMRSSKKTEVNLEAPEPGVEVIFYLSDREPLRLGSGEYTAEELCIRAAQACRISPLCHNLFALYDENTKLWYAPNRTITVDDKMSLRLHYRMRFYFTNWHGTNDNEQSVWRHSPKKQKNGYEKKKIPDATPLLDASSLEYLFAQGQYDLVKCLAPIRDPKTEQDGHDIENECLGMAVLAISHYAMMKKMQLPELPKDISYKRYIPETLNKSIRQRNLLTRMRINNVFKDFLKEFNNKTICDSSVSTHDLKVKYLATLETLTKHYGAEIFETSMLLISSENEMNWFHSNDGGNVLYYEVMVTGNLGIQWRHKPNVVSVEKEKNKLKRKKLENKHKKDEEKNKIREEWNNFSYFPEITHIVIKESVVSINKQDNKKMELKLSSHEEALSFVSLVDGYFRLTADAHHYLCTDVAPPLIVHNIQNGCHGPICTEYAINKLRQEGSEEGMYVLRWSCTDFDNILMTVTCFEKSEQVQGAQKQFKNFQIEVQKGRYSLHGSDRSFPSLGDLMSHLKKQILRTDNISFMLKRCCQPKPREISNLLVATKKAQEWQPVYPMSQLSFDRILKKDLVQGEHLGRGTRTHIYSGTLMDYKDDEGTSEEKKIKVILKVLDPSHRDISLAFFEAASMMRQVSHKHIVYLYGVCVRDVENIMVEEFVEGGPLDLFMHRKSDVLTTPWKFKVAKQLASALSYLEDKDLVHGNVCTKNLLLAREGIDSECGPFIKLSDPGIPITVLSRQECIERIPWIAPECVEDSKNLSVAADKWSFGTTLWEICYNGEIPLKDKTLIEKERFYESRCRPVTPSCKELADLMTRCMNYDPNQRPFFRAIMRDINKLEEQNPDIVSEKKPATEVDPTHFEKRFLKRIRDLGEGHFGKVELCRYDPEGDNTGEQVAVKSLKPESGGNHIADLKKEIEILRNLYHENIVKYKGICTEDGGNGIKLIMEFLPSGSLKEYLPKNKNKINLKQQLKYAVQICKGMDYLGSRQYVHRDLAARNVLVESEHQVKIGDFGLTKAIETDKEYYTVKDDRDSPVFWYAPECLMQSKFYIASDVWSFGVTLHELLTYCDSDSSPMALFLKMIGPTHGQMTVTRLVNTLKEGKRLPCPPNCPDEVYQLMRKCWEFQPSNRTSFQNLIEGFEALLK
T3 sequence (P29597 whole entry, looked up, one chain of several, the tested form may be a part): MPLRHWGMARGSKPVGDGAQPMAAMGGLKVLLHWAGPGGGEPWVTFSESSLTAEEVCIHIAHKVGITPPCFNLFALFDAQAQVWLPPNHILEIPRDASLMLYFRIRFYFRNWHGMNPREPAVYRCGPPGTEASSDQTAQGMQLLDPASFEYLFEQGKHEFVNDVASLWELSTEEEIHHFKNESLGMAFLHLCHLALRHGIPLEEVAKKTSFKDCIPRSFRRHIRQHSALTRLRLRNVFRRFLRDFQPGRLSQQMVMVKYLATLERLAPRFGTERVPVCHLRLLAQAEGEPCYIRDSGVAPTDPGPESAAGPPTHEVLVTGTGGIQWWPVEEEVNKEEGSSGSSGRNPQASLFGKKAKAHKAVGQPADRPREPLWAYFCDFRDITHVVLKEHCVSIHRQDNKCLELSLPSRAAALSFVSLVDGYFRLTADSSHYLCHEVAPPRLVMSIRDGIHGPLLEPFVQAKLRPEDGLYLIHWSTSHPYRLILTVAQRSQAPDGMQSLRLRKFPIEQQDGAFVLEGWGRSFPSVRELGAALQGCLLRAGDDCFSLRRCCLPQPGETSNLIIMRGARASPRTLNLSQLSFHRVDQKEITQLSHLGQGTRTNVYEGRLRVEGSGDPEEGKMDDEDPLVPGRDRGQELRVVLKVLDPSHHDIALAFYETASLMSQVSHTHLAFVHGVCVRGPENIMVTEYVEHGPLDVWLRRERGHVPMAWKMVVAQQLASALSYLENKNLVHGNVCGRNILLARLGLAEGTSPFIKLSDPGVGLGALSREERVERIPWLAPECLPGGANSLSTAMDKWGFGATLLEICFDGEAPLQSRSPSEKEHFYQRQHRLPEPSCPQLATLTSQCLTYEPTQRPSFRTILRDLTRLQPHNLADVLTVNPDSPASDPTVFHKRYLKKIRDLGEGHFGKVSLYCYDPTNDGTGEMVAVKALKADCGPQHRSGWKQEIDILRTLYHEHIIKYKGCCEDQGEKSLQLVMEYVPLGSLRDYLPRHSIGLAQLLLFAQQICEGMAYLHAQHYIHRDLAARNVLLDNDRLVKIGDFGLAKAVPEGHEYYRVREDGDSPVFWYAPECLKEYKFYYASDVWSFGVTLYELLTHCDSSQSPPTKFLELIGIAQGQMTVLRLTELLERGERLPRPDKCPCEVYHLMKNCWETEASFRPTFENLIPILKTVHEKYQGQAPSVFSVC
The target in series [9] is T1, Tyrosine-protein kinase JAK3 (Homo sapiens). The experiment in a line: Inhibition of GST tagged human recombinant JAK3 catalytic domain expressed in baculovirus assessed as offset rate by dilution recovery based microfluidic mobility shift assay. The essentials: as §2
Series [10] relates to Liver. Nature of the series: Metabolic stability in human liver microsomes assessed per mg protein. The series is classed as ADME, microsome. The essentials: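 Metabolic stability measured as turnover in human liver microsomes.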
On the technique in general: Liver microsomes are a subcellular fraction often used to study metabolism.

The target in series [11] is T3, Janus Kinase (JAK). The source holds these as a separate data set.
A short description of series [12]: Aqueous solubility of the compound. The settings on record: buffer. It is filed as physicochemical.
In series [13] the target is T3, Janus Kinase (JAK). Nature of the series: Inhibition of JAK in human PBMC assessed as reduction in human recombinant IL-2/mouse anti-human CD3 stimulated IFNgamma production preincubated for 1 hr followed by IL2/CD3 stimulation measured after 18 hrs by ELISA. The essentials: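 Primary PBMCs stimulated with IL-2; inhibition of IFNγ release measured. IC50 values are geometric means of at least three determinations.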

The species entered for series [14] is Homo sapiens. The experiment in a line: Selectivity ratio of IC50 for GST tagged human recombinant JAK3 catalytic domain expressed in baculovirus to IC50 for GST tagged human recombinant JAK1 catalytic domain expressed in baculovirus. An outline of the steps: (§3)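 Both IC50s come from the same microfluidic mobility-shift (Caliper) assay with 1 mM ATP. The read-out is inhibition of phosphorylation of a peptide substrate by JAK1, JAK2 or JAK3. Each IC50 is a geometric mean of at least three determinations.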

The species entered for series [15] is Homo sapiens. The experiment in a line: Selectivity ratio of IC50 for GST tagged human recombinant JAK2 catalytic domain expressed in baculovirus to IC50 for GST tagged human recombinant JAK1 catalytic domain expressed in baculovirus. An outline of the steps:
as §3

Tyrosine-protein kinase JAK2, sequence (O60674 whole entry, the tested form may be a part): as the sequence (O60674 whole entry, looked up, one chain of several, the tested form may be a part) above
Tyrosine-protein kinase JAK1, sequence (P23458 whole entry, the tested form may be a part): as the sequence (P23458 whole entry, looked up, one chain of several, the tested form may be a part) above
Non-receptor tyrosine-protein kinase TYK2, sequence (P29597 whole entry): as the sequence (P29597 whole entry, looked up, one chain of several, the tested form may be a part) above
Mitogen-activated protein kinase kinase kinase kinase 4 (Homo sapiens), sequence (O95819 2-1239 limits assumed): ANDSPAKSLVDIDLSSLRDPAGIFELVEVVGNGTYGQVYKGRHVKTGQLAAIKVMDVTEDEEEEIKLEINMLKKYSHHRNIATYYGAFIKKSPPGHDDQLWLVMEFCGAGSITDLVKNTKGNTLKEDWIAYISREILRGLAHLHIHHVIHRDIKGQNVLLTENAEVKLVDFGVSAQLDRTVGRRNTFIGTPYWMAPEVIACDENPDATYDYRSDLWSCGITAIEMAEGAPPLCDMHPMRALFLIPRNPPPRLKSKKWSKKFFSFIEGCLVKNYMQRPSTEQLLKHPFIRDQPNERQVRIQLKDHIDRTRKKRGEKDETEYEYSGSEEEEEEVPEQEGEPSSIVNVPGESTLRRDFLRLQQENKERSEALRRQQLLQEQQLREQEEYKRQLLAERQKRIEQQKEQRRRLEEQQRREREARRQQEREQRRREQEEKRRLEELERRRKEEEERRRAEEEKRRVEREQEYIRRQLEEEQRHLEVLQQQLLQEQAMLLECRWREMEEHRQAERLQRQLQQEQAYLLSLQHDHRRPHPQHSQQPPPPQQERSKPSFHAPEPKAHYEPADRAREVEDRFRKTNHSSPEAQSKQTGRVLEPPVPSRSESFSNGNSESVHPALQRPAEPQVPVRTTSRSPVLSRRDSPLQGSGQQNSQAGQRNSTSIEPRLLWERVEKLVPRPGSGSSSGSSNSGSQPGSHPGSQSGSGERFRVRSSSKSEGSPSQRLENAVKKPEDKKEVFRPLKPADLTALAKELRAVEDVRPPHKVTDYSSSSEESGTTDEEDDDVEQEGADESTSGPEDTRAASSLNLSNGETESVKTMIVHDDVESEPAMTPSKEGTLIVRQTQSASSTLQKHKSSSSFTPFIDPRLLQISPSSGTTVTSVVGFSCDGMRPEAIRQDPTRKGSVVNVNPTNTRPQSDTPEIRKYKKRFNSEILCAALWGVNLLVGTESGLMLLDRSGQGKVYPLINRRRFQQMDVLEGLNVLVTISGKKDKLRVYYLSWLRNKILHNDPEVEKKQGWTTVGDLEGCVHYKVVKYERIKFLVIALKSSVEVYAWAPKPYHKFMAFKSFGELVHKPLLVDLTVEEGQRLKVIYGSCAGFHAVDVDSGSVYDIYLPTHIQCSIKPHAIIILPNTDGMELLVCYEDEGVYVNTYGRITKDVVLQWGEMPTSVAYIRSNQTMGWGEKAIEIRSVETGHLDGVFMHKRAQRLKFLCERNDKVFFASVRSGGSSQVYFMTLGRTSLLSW

In the case of `CCc1cc(O)ccc1-c1ccc2c(-c3nc4ccccc4[nH]3)n[nH]c2c1`, the half-inhibitory concentration (IC50) in series [1] is 0.4 nM; in series [3], 2.2 nM; in [5] it was 9.1 nM; in series [7] it was 8.3 nM; in series [13], 10.5 nM. The molecule further showed an inhibition in series [2] of more than 85%. The Drug metabolism in series [4] turned out to be 49 µL/min. In addition, the T1/2 was 1.9 h in [6] and 6.5 h in series [11]. In addition, in [8], the TDI result is “Active”. The K in [9] was found to be 0.006 min⁻¹. In addition, the Stability in series [10] stood at 35 µL/min. Moreover, the solubility result in [12] was “Insoluble”.

For `C[C@@H]1CCN(C(=O)CC#N)C[C@@H]1N(C)c1ncnc2[nH]ccc12`, the Ratio IC50 in [14] came to 3; in [15], 5.
